Results from PubChem BioAssay.
Results filed as inconclusive are left out. Active and inactive are the calls of the source.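 Rule for the calls, unless noted: active = growth inhibition above 25% in both replicates, a cutoff set 3 SD above the mean; inconclusive = above 25% in only one replicate; inactive = the rest.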

Assays:
[1] = S. cerevisiae growth inhibition in permissive medium (OD615), pilot counter-assay for S. cerevisiae lifespan shortening project, permissive growth control (AID 705); details: OD615, 24 h, at 10 µM, hits give high values
Summary of the method: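 System: S. cerevisiae with engineered DeaD lifespan system. Medium: SC raffinose/galactose permissive medium. Doses: single compound dose of 10 µM, 0.25% DMSO final. Schedule: 24 h exposure, 30 °C. Measured by: OD615 turbidity read. Read-out: growth inhibition.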

[2] = S. cerevisiae growth inhibition in restrictive medium, OD615, pilot screen, restrictive growth control, yeast lifespan reduction project (AID 706;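 active = growth inhibition above a set limit, 3 SD over mean compound inhibition, in both replicates, cut at about 43% in these data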;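 note: modified DeaD lifespan yeast strain shifted to restrictive glucose medium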); details: OD615, 48 h, at 10 µM, hits give high values
Summary of the method: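 Assay system – genetically modified Saccharomyces cerevisiae, DeaD replicative lifespan assay strain · Medium – CSMM-D glucose medium · Doses – 10 µM compound, 0.25% DMSO · Times – 4 h pre-incubation, 48 h exposure at 30 °C · Signal – optical density at 615 nm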

[3] = doxorubicin toxicity protection in MRP-1 cells – H69AR cells, CellTiter-Glo, duplicate, MRP-1 activator project, pilot screen (AID 807;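 active = viability increase at or above a cutoff of the median across tested compounds plus 3 SD, cut at about 8.5% in these data, passing the limit was not always enough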;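 note: compound pretreatment 18-22 h then 72 h combined with doxorubicin; 0% = doxorubicin alone and 100% = vehicle without doxorubicin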); details: H69AR viability with doxorubicin, CellTiter-Glo luminescence; at 10 µM; hits give high values
[4] = viability of HCT116 without oncogenic beta-catenin – human colon tumor cells, pilot screen (AID 823;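 active = cell viability at or below a set limit in both duplicate runs, the limit being the all-compound median minus 4 SD, cut at about 23% in these data, passing the limit was not always enough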;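 note: 0% = wells killed by 20 µM Hyamine and 100% = untreated DMSO cell wells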); details: HCT116 beta-catenin knockout viability, CellTiter-Glo, 60 h; at 10 µM; hits give low values
[5] = viability of PTEN-null HCT116 cells – cell-based, HCT116 clonal line, CellTiter-Glo, pilot screen (AID 824;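 active = viability at or below 27.92% in each of two runs, the all-compound median minus 4 SD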;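 note: 0% = 20 µM Hyamine control and 100% = vehicle cell control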); details: HCT116 PTEN-deleted viability, 60 h, at 10 µM, hits give low values
[6] = RAM pathway blockade in budding yeast – dse1pr::URA3 reporter, 5-FOA selection, pilot screen (AID 869;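 active = inhibition over a set limit, the all-compound mean plus 3 SD, in both replicate runs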;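 note: 0% = DMSO wells with no growth and 100% = 10 µM 1-NA-PP1 with full growth; RAM network block rescues cells from 5-FOA so hits raise OD615 growth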); details: S. cerevisiae dse1pr::URA3 5-FOA growth, OD615, 2 d; at 10 µM; hits give high values; strain carries analog-sensitive mutant Cbk1 kinase
[7] = RAM signaling pathway blockade in yeast – S. cerevisiae, Pdr1DBD-CYC8 efflux-inhibited sensitized strain, primary screen (AID 1298;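 active = RAM network inhibition above 8.4% in each of two replicates, 3 SD over the compound average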;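 note: 0% = DMSO untreated cells without growth and 100% = 10 µM 1-NA-PP1 full growth; higher means more yeast growth rescued from 5-FOA killing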); details: S. cerevisiae cbk1-as DSE1-URA3 strain, 5-FOA growth OD615, 2 d; at 50 µM; hits give high values

Compound | growth inhibition [1] | growth inhibition [2] | viability increase [3] | viability [4] | viability [5] | inhibition [6] | RAM network inhibition [7]
CN(C)c1cc(-c2ccccc2)nc(N)n1 | -13.3% (inactive) | -15.5% (inactive) | -6.2% (inactive) | 64.2% (inactive) | 55.8% (inactive) | 2.73% (inactive) | 0.09% (inactive)
Brc1ccc(CSc2nnc(-c3ccccn3)n2Cc2ccco2)cc1 | 2.3% (inactive) | 28.9% (inactive) | -3.69% (inactive) | 15.2% (active) | 15.7% (active) | 2.53% (inactive) | 7.63% (inactive)
Cn1nc(-c2ccc(Cl)cc2)c2cc(C(=O)NCCCN3CCOCC3)sc21 | -3.37% (inactive) | 5.94% (inactive) | -7.82% (inactive) | 4.12% (active) | 5.19% (active) | -0.235% (inactive) | -0.16% (inactive)
COc1ccc(C(c2sc3nc(C)nn3c2O)N2CCC(O)CC2)cc1OC (stereo not drawn) | 4.24% (inactive) | 0.32% (inactive) | -0.06% (inactive) | 106% (inactive) | 100% (inactive) | 1.38% (inactive) | 5.56% (inactive)
CC1CCN(C(=O)CSc2ccc3nnc(-c4cccc(F)c4)n3n2)CC1 | -0.835% (inactive) | -0.735% (inactive) | -3.12% (inactive) | 79.5% (inactive) | 81.3% (inactive) | 0.67% (inactive) | -1.03% (inactive)
CCOC(=O)c1ccccc1NC(=O)CN(c1cccc(OC)c1)S(C)(=O)=O | -7.1% (inactive) | -3.34% (inactive) | -5.04% (inactive) | 91.7% (inactive) | 83.3% (inactive) | 1.65% (inactive) | 4.56% (inactive)
CCC(C)NC(=O)C1CCC(=O)N(c2ccc3c(c2)OCO3)C1c1ccc(OC)cc1 (stereo not drawn) | 0.49% (inactive) | -0.06% (inactive) | -1.78% (inactive) | 103% (inactive) | 100% (inactive) | 1.02% (inactive) | 4.2% (inactive)
CCC(=O)NCCc1cc2ccc(C)cc2[nH]c1=O | -3.85% (inactive) | -15.4% (inactive) | -1.94% (inactive) | 110% (inactive) | 93.8% (inactive) | 2.58% (inactive) | 0.78% (inactive)
CC(=O)N1CCC2(CC1)C(C#N)=C(N)Oc1n[nH]c(C)c12 | -6.98% (inactive) | 14.8% (inactive) | 0.18% (inactive) | 97.9% (inactive) | 98.2% (inactive) | 1.04% (inactive) | 6.55% (inactive)
COc1ccc(O)c(-c2[nH]ncc2C(=O)c2ccccc2)c1 | -14.7% (inactive) | -2.28% (inactive) | -2.45% (inactive) | 101% (inactive) | 94.8% (inactive) | 1.27% (inactive) | 4.35% (inactive)
COc1ccc(NC(=O)CSc2nnc(Cn3c(=O)sc4ccccc43)n2C)cc1 | -3.85% (inactive) | 7.49% (inactive) | -4.99% (inactive) | 111% (inactive) | 98.4% (inactive) | 2.43% (inactive) | 1.51% (inactive)
O=C(Cn1cnc2c(nnn2-c2ccccc2)c1=O)N1CCC(Cc2ccccc2)CC1 | 7.29% (inactive) | 9.16% (inactive) | -1.56% (inactive) | 91.4% (inactive) | 85.3% (inactive) | 2.19% (inactive) | 7.33% (inactive)
O=C(CCN1C(=O)c2ccccc2C1=O)Nc1ccncc1 | 0.69% (inactive) | -3.13% (inactive) | 3.4% (inactive) | 98.5% (inactive) | 105% (inactive) | 1.6% (inactive) | 1.47% (inactive)
CC(=O)N1CCN(c2ccc(NCc3ccc(C)s3)cc2)CC1 | -5.79% (inactive) | 8.29% (inactive) | -2.32% (inactive) | 99% (inactive) | 95% (inactive) | 1.92% (inactive) | 7.94% (inactive)
